Data set [1] in a line: Cytotoxicity against MDCK cells assessed as reduction in cell viability incubated for 48 hrs by MTT assay. Format: cell-based, Canis lupus familiaris. The conditions noted are these: dog. In short, it runs like this:
(§1)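 MDCK cells (2 × 10⁴/well) grown 24 h, then given serial compound dilutions or DMSO in DMEM with 10% FBS for 48 h at 37 °C. MTT (5 mg/mL in PBS) added for 4 h. Lysed overnight with 10% SDS/0.01 N HCl, then OD read at 620 nm. CC50 is the concentration reducing viability by 50%. At least three independent experiments in duplicate.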
In general terms: Tetrazolium dyes change colour on reduction, which living cells bring about.

Data set [2] deals with Influenza A virus. In words: Antiviral activity against Influenza A virus A/PR/8/34(H1N1) infected in MDCK cells assessed as inhibition of plaque formation for 48 hrs by plaque reduction assay. It counts as functional, organism-based. To be noted: A/Puerto Rico/8/1934(H1N1). The gist of the method:
(§2)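 MDCK monolayers (5 × 10⁵ cells/well, seeded 24 h earlier) washed with serum-free DMEM. Infected with A/PR/8/34 at 40 PFU/well for 1 h at 37 °C, in DMEM with TPCK-trypsin and 0.14% BSA, with compound or DMSO present. Overlay of the same medium plus 1.2% Avicel and compound. At 48 h, fixed with 4% formaldehyde and stained with 0.1% toluidine blue. Plaques counted against DMSO control set at 100%. At least three independent experiments in duplicate.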
For orientation: In a plaque reduction assay, fewer plaques than in the control indicate reduced infectivity or spread.

Data set [3] addresses PA/PB1 (Influenza A virus (A/Puerto Rico/8/1934(H1N1)), UniProt P03431+P03433). Briefly: Inhibition of Influenza A virus 6 His-tagged PA (239 to 716 residues) expressed in Escherichia coli BL21 pLysS/GST-tagged PB1 (1 to 25 residues) expressed in Escherichia coli protein-protein interaction using 3.3',5,5' tetramethyl benzidine as substrate by ELISA. The gist of the method:
(§3)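 Wells coated with 400 ng 6His-PA(239–716), E. coli BL21(DE3)pLysS-expressed, for 3 h at 37 °C, then blocked with 2% BSA/PBS for 1 h. Then 200 ng GST-PB1(1–25), or GST alone as control, added with compound at various concentrations, overnight at room temperature. Bound PB1 detected with HRP-anti-GST antibody (1:4000 in PBS/2% FBS). IC50 is the concentration halving PA–PB1 binding. At least three independent experiments in duplicate.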

Data set [4] has as its system Influenza A virus. Briefly: Antiviral activity against Influenza A virus A/PR/8/34(H1N1) infected in MDCK cells assessed as inhibition of viral replication by plaque reduction assay. It counts as functional, organism-based. The conditions noted are these: A/Puerto Rico/8/1934(H1N1). In short, it runs like this: as §2
The nature of data set [5]: Cytotoxicity against MDCK cells assessed as reduction in cell viability by MTT assay. Format: cell-based, Canis lupus familiaris. The conditions noted are these: dog. The gist of the method:
as §1

The target in data set [6] is PA/PB1 (Influenza A virus (A/Puerto Rico/8/1934(H1N1)), UniProt P03431+P03433). In words: Inhibition of Influenza A virus PA-PB1 protein-protein interaction by ELISA. Format: protein assay. The gist of the method:
as §3

In another data set the test system is SARS-CoV-2. Briefly: microbe, parasite or virus in culture. Format: functional, organism-based, Vero E6. The conditions noted are these: Severe acute respiratory syndrome coronavirus 2, Vero C1008.
The target of data set [7] is RNA-directed RNA polymerase (Influenza A virus (strain A/Puerto Rico/8/1934 H1N1), UniProt P03428+P03431+P03433). Briefly: Inhibition of RdRP activity in Influenza A virus A/PR/8/34(H1N1) infected in HEK293T cells incubated for 24 hrs by minireplicon based dual luciferase assay. Format: cell-based, Influenza A virus (A/Puerto Rico/8/1934(H1N1)). The gist of the method: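 HEK293T cells (2 × 10⁵/well) plated overnight. Calcium-phosphate transfected with PB1, PB2, PA and NP plasmids (100 ng each), pPolI-Flu-ffLuc reporter (50 ng) and pRL-SV40 (50 ng), with compound or DMSO. Medium replaced at 5 h with compound-containing DMEM. Dual luciferase read at 24 h post-transfection. Firefly normalised to Renilla, with DMSO set at 100% polymerase activity.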
Background: Replicon systems follow genome replication, usually without infectious particles.

Data set [8] is described as follows: Cytotoxicity against African green monkey Vero E6 cells assessed as reduction in cell viability incubated for 1 to 2 hrs by MTS assay. It counts as cell-based, Vero C1008. To be noted: chlorocebus sabaeus, time 1-2 hrs. The gist of the method:
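Vero E6 cell viability measured by the colorimetric formazan-based MTS assay. Means of duplicate experiments.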

Where only a bound is given, the exact number is not on record here.

In the case of `O=C(Nc1nc2nc(-c3ccccc3)cc(O)n2n1)c1ccccc1`, the CC50 at 48 h in [1] was above 250 µM. Further, the EC50 in the data set on Influenza A virus [2] was above 100 µM. Also, the IC50 in [3] was determined as 21 µM.
Turning to `O=C(Nc1nc2nccc(-c3ccccc3)n2n1)c1ccccc1`, the CC50 at 48 h in data set [1] is above 250 µM. In addition, the EC50 in the data set with Influenza A virus [2] is above 100 µM. The molecule further displayed an IC50 in [3] above 200 µM.
`COc1ccc(C(=O)Nc2nc3n(n2)C(c2ccccc2)C=C(C)N3)cc1` (configuration not stated): in the data set with Influenza A virus [4], the EC50 is above 100 µM. For the same molecule, the CC50 in data set [5] was determined as 240 µM. Moreover, it took 171 µM to reach half-maximal inhibition in data set [6] (IC50).
Consider `COc1ccc(C(=O)Nc2nc3nc(-c4ccccc4)cc(C)n3n2)cc1`, for which the CC50 at 48 h in [1] is above 250 µM. Also, the EC50 with SARS-CoV-2 and in the data set on Influenza A virus [2] was above 100 µM throughout.
In the case of `CCCOc1ccc(C(=O)Nc2nc3nc(-c4ccccc4)cc(C)n3n2)cc1`, the CC50 at 48 h in [1] was found to be 247 µM. Besides, the EC50 in the data set on SARS-CoV-2 is 65.3 µM; in the data set with Influenza A virus [2], above 100 µM.
With `O=C(Nc1nc2nc(-c3ccccc3)ccn2n1)c1ccccc1`, in data set [1], the CC50 at 48 h was above 250 µM. Further, the EC50 in the data set on Influenza A virus [2] is above 100 µM. In addition, in [3], the IC50 amounted to 165 µM.
On to `Cc1cc(-c2ccccc2)nc2nc(NC(=O)c3ccccc3F)nn12`, for which the CC50 at 48 h in data set [1] is above 250 µM. For the same molecule, the EC50 in the data set on SARS-CoV-2 is 30.6 µM; in the data set with Influenza A virus [2] it was above 100 µM.
With `Cc1cc(-c2ccccc2)nc2nc(C(=O)Nc3ccccc3C(=O)O)nn12`, the CC50 at 48 h in data set [1] is above 250 µM. Also, the EC50 with Influenza A virus [2] was above 100 µM. In [3], this molecule came in with an IC50 of 32 µM.
Regarding `COC(=O)c1ccccc1NC(=O)c1nc2nc(C)cc(-c3ccccc3)n2n1`, the CC50 at 48 h in data set [1] was above 250 µM. Also, in the data set on Influenza A virus [2], the EC50 was above 80 µM. The same molecule yielded an IC50 in [3] of 26.5 µM.
Consider `Cc1cc(-c2ccccc2)nc2nc(NC(=O)c3ccc(N)cc3)nn12`, for which, in data set [1], the CC50 at 48 h was above 250 µM. Further, the figures for the EC50 with SARS-CoV-2 and with Influenza A virus [2] were 44 µM and above 100 µM, respectively.
Regarding `NC(=O)c1ccccc1NC(=O)c1nc2ncc(-c3ccccc3)cn2n1`, in data set [1], the CC50 at 48 h is above 250 µM. For the same molecule, the EC50 with Influenza A virus [2] was above 100 µM. The molecule further showed an IC50 in data set [3] above 200 µM.
For the molecule `Cc1cc(-c2ccccc2)nc2nc(NC(=O)c3ccc([N+](=O)[O-])cc3)nn12`, the CC50 at 48 h in data set [1] is above 250 µM. In addition, the EC50 in the data set on SARS-CoV-2 and in the data set with Influenza A virus [2] was above 100 µM each time.
Consider `Cc1cc(-c2ccccc2)n2nc(C(=O)Nc3ccccc3C(=O)O)nc2n1`, for which the CC50 at 48 h in data set [1] is above 250 µM. In addition, the concentration giving a half-maximal response (EC50) in the data set with Influenza A virus [2] is above 100 µM. This molecule returned an IC50 in data set [3] of 116 µM.
As to `Cc1cc(-c2ccccc2)nc2nc(NC(=O)c3ccc(O)c(O)c3)nn12`, the CC50 at 48 h in [1] stood at 112 µM. The EC50 with SARS-CoV-2 and in the data set with Influenza A virus [2] was above 100 µM each time.
On to `NC(=O)c1c(NC(=O)c2nc3nccc(-c4ccccc4)n3n2)sc2c1CCCCC2`, for which the CC50 at 48 h in [1] is above 200 µM. Moreover, the EC50 in the data set with Influenza A virus [2] was above 60 µM. In data set [3], this molecule came in with an IC50 of 22 µM.
The like results for `NC(=O)c1c(NC(=O)c2nc3ncc(-c4ccccc4)cn3n2)sc2c1CCCCC2` were, in that order, 100 µM, above 80 µM and 35 µM.
The like results for `O=C(Nc1nc2ncc(-c3ccccc3)cn2n1)c1ccccc1` were, in that order, above 250 µM, above 100 µM and above 200 µM.
The corresponding values for `NC(=O)c1ccccc1NC(=O)c1nc2nccc(-c3ccccc3)n2n1` are above 250 µM, above 100 µM and 21 µM.
Turning to `Cc1cc(-c2ccccc2)n2nc(-c3nc4ccccc4c(=O)o3)nc2n1`, the CC50 at 48 h in data set [1] is above 250 µM. For the same molecule, the EC50 in the data set with Influenza A virus [2] amounted to 16 µM; in data set [7], 21 µM. For the same molecule, the IC50 in data set [3] is 19.5 µM.
In the case of `Cc1cc(-c2ccccc2)nc2nc(-c3nc4ccccc4c(=O)o3)nn12`, in [1], the CC50 at 48 h is above 200 µM. For the same molecule, in the data set with Influenza A virus [2], the EC50 is above 100 µM. In data set [3], this molecule returned an IC50 of 123 µM.
As to `COC(=O)c1ccccc1NC(=O)c1nc2nc(-c3ccccc3)cc(C)n2n1`, the half-maximal cytotoxic concentration (CC50) at 48 h in data set [1] was above 250 µM. Further, in the data set on Influenza A virus [2], the EC50 was above 100 µM. The molecule also gave an IC50 in data set [3] of 22.3 µM.
Turning to `Cc1cc(-c2ccccc2)nc2nc(C(=O)Nc3ccccc3F)nn12`, in data set [1], the CC50 at 48 h is above 250 µM. The values for the EC50 in the data set on SARS-CoV-2 and in the data set on Influenza A virus [2] were 34.5 µM and 83.8 µM, respectively. Further, in data set [8], the CC50 is above 100 µM.
Consider `N#C[C@@]1(c2ccc3c(N)ncnn23)O[C@H](CO)[C@@H](O)[C@H]1O` [GS-441524], for which, in the data set with SARS-CoV-2, the EC50 worked out at 0.89 µM.
Turning to `NC(=O)c1ncn([C@@H]2O[C@H](CO)[C@@H](O)[C@H]2O)n1` [RIBAVIRIN], the CC50 at 48 h in data set [1] was above 250 µM. For the same molecule, the 50% effective concentration (EC50) with Influenza A virus [2] is 10 µM; in [7], 16 µM.

A word on the CC50: it is the concentration that lowers cell viability or growth by half. What is called EC50 is the concentration giving half of the maximal effect. As a reminder, the IC50 is the concentration that gives 50% inhibition.

The values are drawn from ChEMBL document CHEMBL4837208, “1,2,4-Triazolo[1,5-a]pyrimidines: Efficient one-step synthesis and functionalization as influenza polymerase PA-PB1 interaction disruptors” (Eur J Med Chem, 2021).
